Assay results taken from ChEMBL document CHEMBL3271964, “Synthesis and biological activity of new 2-nitroimidazole derivatives” (J Med Chem, 1978).
Values after ≈ are worked out from the molar mass of the structure shown. Active and inactive are the calls of the source.

Legend:
[1] = tested on: Trichomonas vaginalis; experiment: Antimicrobial activity against Trichomonas vaginalis infected in po dosed mouse relative to metronidazole; assay type: functional
Outline: (§1)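 Mice infected subcutaneously, then dosed orally. Vehicle depended on compound: suspension in aqueous 0.75% sodium carboxymethylcellulose, DMF-H₂O, DMF-phosphate buffer pH 7.38, or water. ED₅₀ determined, with metronidazole run in parallel. The relative value is ED₅₀ (test) / ED₅₀ (metronidazole).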

[2] = tested on: Mycoplasmoides gallisepticum; experiment: Antimicrobial activity against Mycoplasma gallisepticum S6 Weybridge by broth dilution method; assay type: functional
[3] = tested on: Trichomonas vaginalis; experiment: Antimicrobial activity against Trichomonas vaginalis by broth dilution method; assay type: functional
[4] = tested on: Clostridium perfringens; experiment: Antimicrobial activity against Clostridium perfringens ISS 30543 by broth dilution method; assay type: functional
[5] = tested on: Streptococcus pyogenes; experiment: Antimicrobial activity against Streptococcus pyogenes C 203 by microtitre method; assay type: functional
[6] = tested on: Staphylococcus aureus; experiment: Antimicrobial activity against Staphylococcus aureus Tour by microtitre method; assay type: functional
[7] = tested on: Trichomonas vaginalis; experiment: Antimicrobial activity against Trichomonas vaginalis infected in po dosed mouse; assay type: functional; outline: as §1
[8] = tested on: Mus musculus; experiment: Toxicity in CF1 mouse assessed as cyanosis at 60 to 600 mg/kg, po by Irwin test; assay type: organism-based; design: dose 60-600 mg/kg, route oral; conditions: in vivo
Outline: (§2)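 Irwin observational method in male CF1 mice (19–22 g). Oral dosing of a suspension in 0.5% Methocel 90-HG at 10 mL/kg, up to 600 mg/kg; controls received saline. Directly observable behavioural and autonomic changes were scored, with the threshold dose for onset recorded.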

[9] = tested on: Mus musculus; experiment: Toxicity in CF1 mouse assessed as change in sleeping time at 500 mg/kg, po administered 30 mins prior to hexobarbital sodium challenge relative to vehicle-treated control; assay type: organism-based; design: dose 500 mg/kg, route oral; conditions: in vivo, 0.5 h
Outline: (§3)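 Male CF1 mice (19–22 g), groups of 30, given oral doses as a 0.5% Methocel 90-HG suspension at 10 mL/kg; saline controls (90 animals). Hexobarbital sodium 75 mg/kg ip given 30 min later, at 25–26 °C. Sleeping time given as mean ± SE and as % change vs controls; Dunnett's t test.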

[10] = tested on: Mus musculus; experiment: Toxicity in CF1 mouse assessed as reduction in spontaneous activity at 60 to 600 mg/kg, po by Irwin test; assay type: organism-based; design: dose 60-600 mg/kg, route oral; conditions: in vivo; outline: as §2
[11] = tested on: Mus musculus; experiment: Toxicity in CF1 mouse assessed as change in sleeping time at 250 mg/kg, po administered 30 mins prior to hexobarbital sodium challenge relative to vehicle-treated control; assay type: organism-based; design: dose 250 mg/kg, route oral; conditions: in vivo, 0.5 h; outline: as §3
[12] = tested on: Mus musculus; experiment: Toxicity in CF1 mouse assessed as reduction in heart rate at 60 to 600 mg/kg, po by Irwin test; assay type: organism-based; design: dose 60-600 mg/kg, route oral; conditions: in vivo; outline: as §2
[13] = tested on: Mus musculus; experiment: Toxicity in CF1 mouse assessed as reduction in curiosity at 60 to 600 mg/kg, po by Irwin test; assay type: organism-based; design: dose 60-600 mg/kg, route oral; conditions: in vivo; outline: as §2
[14] = tested on: Mus musculus; experiment: Toxicity in CF1 mouse assessed as ataxia at 60 to 600 mg/kg, po by Irwin test; assay type: organism-based; design: dose 60-600 mg/kg, route oral; conditions: in vivo; outline: as §2
[15] = tested on: Rattus norvegicus; experiment: Effect on pressor response in conscious normotensive rat up to 50 mg/kg; assay type: functional, organism-based; design: dose 50 mg/kg
[16] = Therapeutic index, ratio of LD50 for po dosed mouse to ED50 for Trichomonas vaginalis infected in po dosed mouse; assay type: organism-based; conditions: in vivo, read-out: Ratio LD50/ED50
Outline: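 Ratio of two mouse values, both dosed orally. The LD50 comes from acute toxicity, with compounds suspended in aqueous 0.5% Methocel 90-HG. The ED50 comes from subcutaneous T. vaginalis infection treated orally. The ED50 vehicle varied by compound: suspension in aqueous 0.75% sodium carboxymethylcellulose, DMF-H2O, DMF-phosphate buffer pH 7.38, or H2O.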

[17] = tested on: Mus musculus; experiment: Toxicity in CF1 mouse assessed as reduction in respiratory rate at 60 to 600 mg/kg, po by Irwin test; assay type: organism-based; design: dose 60-600 mg/kg, route oral; conditions: in vivo; outline: as §2
[18] = tested on: Rattus norvegicus; experiment: Inhibition of carrageenan-induced edema in rat; assay type: functional, organism-based
[19] = tested on: Mus musculus; experiment: Inhibition of strychine sulfate/pentetrazole-induced death in CF1 mouse at 250 to 500 mg/kg, po administered 60 mins prior to strychine sulfate/pentetrazole challenge; assay type: functional, organism-based
[20] = tested on: Mus musculus; experiment: Toxicity in CF1 mouse assessed as reduction in opening of eyelid at 60 to 600 mg/kg, po by Irwin test; assay type: organism-based; design: dose 60-600 mg/kg, route oral; conditions: in vivo; outline: as §2
[21] = tested on: Mus musculus; experiment: Toxicity in CF1 mouse assessed as reduction in body tone at 60 to 600 mg/kg, po by Irwin test; assay type: organism-based; design: dose 60-600 mg/kg, route oral; conditions: in vivo; outline: as §2
[22] = Acute toxicity in po dosed mouse; assay type: organism-based; conditions: in vivo
Outline: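 Acute toxicity in mice by the oral route. Compounds were given as suspensions in aqueous 0.5% Methocel 90-HG.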

[23] = Solubility of the compound in water; assay type: physicochemical; conditions: buffer
[24] = tested on: Mus musculus; experiment: Toxicity in CF1 mouse assessed as reduction in curiosity at 10 to 600 mg/kg, po by Irwin test; assay type: organism-based; design: dose 10-600 mg/kg, route oral; conditions: in vivo; outline: as §2
[25] = tested on: Mus musculus; experiment: Toxicity in CF1 mouse assessed as change in sleeping time at 600 mg/kg, po administered 30 mins prior to hexobarbital sodium challenge relative to vehicle-treated control; assay type: organism-based; design: dose 600 mg/kg, route oral; conditions: in vivo, 0.5 h; outline: as §3
[26] = tested on: Mus musculus; experiment: Toxicity in CF1 mouse assessed as reduction in body tone at 10 to 600 mg/kg, po by Irwin test; assay type: organism-based; design: dose 10-600 mg/kg, route oral; conditions: in vivo; outline: as §2
[27] = tested on: Mus musculus; experiment: Toxicity in CF1 mouse assessed as reduction in spontaneous activity at 10 to 600 mg/kg, po by Irwin test; assay type: organism-based; design: dose 10-600 mg/kg, route oral; conditions: in vivo; outline: as §2
[28] = tested on: Mus musculus; experiment: Toxicity in CF1 mouse assessed as reduction in heart rate at 10 to 600 mg/kg, po by Irwin test; assay type: organism-based; design: dose 10-600 mg/kg, route oral; conditions: in vivo; outline: as §2
[29] = tested on: Mus musculus; experiment: Toxicity in CF1 mouse assessed as ataxia at 10 to 600 mg/kg, po by Irwin test; assay type: organism-based; design: dose 10-600 mg/kg, route oral; conditions: in vivo; outline: as §2
[30] = tested on: Mus musculus; experiment: Toxicity in CF1 mouse assessed as flaccid paralysis at 600 mg/kg, po by Irwin test; assay type: organism-based; design: dose 600 mg/kg, route oral; conditions: in vivo; outline: as §2
[31] = tested on: Mus musculus; experiment: Toxicity in CF1 mouse assessed as change in sleeping time at 300 mg/kg, po administered 30 mins prior to hexobarbital sodium challenge relative to vehicle-treated control; assay type: organism-based; design: dose 300 mg/kg, route oral; conditions: in vivo, 0.5 h; outline: as §3
[32] = tested on: Mus musculus; experiment: Toxicity in CF1 mouse assessed as reduction in respiratory rate at 10 to 600 mg/kg, po by Irwin test; assay type: organism-based; design: dose 10-600 mg/kg, route oral; conditions: in vivo; outline: as §2
[33] = tested on: Mus musculus; experiment: Toxicity in CF1 mouse assessed as cyanosis at 10 to 600 mg/kg, po by Irwin test; assay type: organism-based; design: dose 10-600 mg/kg, route oral; conditions: in vivo; outline: as §2
[34] = tested on: Mus musculus; experiment: Toxicity in CF1 mouse assessed as reduction in opening of eyelid at 10 to 600 mg/kg, po by Irwin test; assay type: organism-based; design: dose 10-600 mg/kg, route oral; conditions: in vivo; outline: as §2
[35] = tested on: Mus musculus; experiment: Inhibition of strychine sulfate/pentetrazole-induced death in CF1 mouse at 300 to 600 mg/kg, po administered 60 mins prior to strychine sulfate/pentetrazole challenge; assay type: functional, organism-based

| SMILES | Ratio ED50 [1] | MIC [2] | MIC [3] | MIC [4] | MIC [5] | MIC [6] | ED50 [7] | selectivity ratio [16] | further results |
| --- | --- | --- | --- | --- | --- | --- | --- | --- | --- |
| CC(CO)c1cnc([N+](=O)[O-])n1C (centres undefined) | >0.7 | 50 µg/mL (≈ 270 µM) | 25 µg/mL (≈ 135 µM) | 0.8 µg/mL (≈ 4.32 µM) | 200 µg/mL (≈ 1080 µM) | 25 µg/mL (≈ 135 µM) | > 10 mg/kg | – | – |
| Cn1c(C(C)(C)OC(=O)Oc2ccccc2)cnc1[N+](=O)[O-] | 0.28 | > 100 µg/mL | 2 µg/mL (≈ 6.55 µM) | 10 µg/mL (≈ 32.8 µM) | 100 µg/mL (≈ 328 µM) | 100 µg/mL (≈ 328 µM) | – | 1970 | Activity [8]: Toxic; Activity [9]: 18.1%; Activity [10]: Toxic; Activity [11]: 15.5%; Activity [12]: Toxic; Activity [13]: Toxic; Activity [14]: Toxic; Activity [15]: inactive; Activity [17]: Toxic; inhibition [18]: inactive; inhibition [19]: Active; Activity [20]: Toxic; Activity [21]: Toxic |
| Cn1c(C(C)(C)OC(N)=O)cnc1[N+](=O)[O-] | 0.4 | > 100 µg/mL | 10 µg/mL (≈ 43.8 µM) | 10 µg/mL (≈ 43.8 µM) | 100 µg/mL (≈ 438 µM) | > 100 µg/mL | 5.74 mg/kg | 156 | LD50 [22]: 900 mg/kg |
| Cn1c(C(C)(C)O)cnc1[N+](=O)[O-] | 0.28 | 40 µg/mL (≈ 216 µM) | 25 µg/mL (≈ 135 µM) | 25 µg/mL (≈ 135 µM) | > 300 µg/mL | 100 µg/mL (≈ 540 µM) | 1.65 mg/kg | 423 | – |
| CCS(=O)(=O)CCn1c([N+](=O)[O-])cnc1C [TINIDAZOLE] | 0.43 | > 300 µg/mL | 3.1 µg/mL (≈ 12.5 µM) | 0.3 µg/mL (≈ 1.21 µM) | > 300 µg/mL | 300 µg/mL (≈ 1210 µM) | 2.5 mg/kg | 1280 | LD50 [22]: 3200 mg/kg |
| CS(=O)(=O)[O-].Cn1c(C(C)(C)[n+]2ccccc2)cnc1[N+](=O)[O-] | >4 | > 100 µg/mL | > 100 µg/mL | > 100 µg/mL | > 100 µg/mL | > 100 µg/mL | > 40 mg/kg | – | solubility [23]: soluble |
| Cc1ncc([N+](=O)[O-])n1CCO [METRONIDAZOLE] | – | > 300 µg/mL | 5 µg/mL (≈ 29.2 µM) | 0.6 µg/mL (≈ 3.51 µM) | > 300 µg/mL | > 300 µg/mL | – | 658 | Activity [24]: Toxic; Activity [25]: 55.9%; Activity [26]: Toxic; Activity [27]: Toxic; Activity [28]: Toxic; Activity [29]: Toxic; Activity [30]: Toxic; Activity [31]: 29.2%; Activity [32]: Toxic; Activity [33]: Toxic; Activity [34]: Toxic; inhibition [35]: Active |
